In ChEMBL document CHEMBL1126267, “A novel synthesis and potent antiinflammatory activity of 4-hydroxy-2(1H)-oxo-1-phenyl-1,8-naphthyridine-3-carboxamides” (1992):

Assays:
Type in all cases: functional
Settings in all cases: route oral
Rattus norvegicus [1] = experiment: Inhibition of carrageenan-induced rat's paw edema (CPE) after peroral administration of 100 mg/kg dose.
Outline: (§1)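 Male Wistar rats (about 150 g) were dosed orally with compound suspended in 5% arabic gum, 1 h before a subplantar hind-paw injection of 0.1 mL saline. The irritant was 1% zymosan for 33 or 1% λ-carrageenin for 34. Paw volume was measured by plethysmograph before dosing and at 4 h (zymosan) or 3 h (carrageenin). Swelling is relative to initial volume, as mean ± SEM. % inhibition is versus the control group's mean swelling.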

Rattus norvegicus [2] = experiment: Inhibition of Zymosan-induced rat's paw edema(ZPE) after peroral administration of 100 mg/kg dose.; outline: as §1
Rattus norvegicus [3] = experiment: Antiinflammatory activity on Zymosan-induced rat's paw edema(ZPE) after peroral administration of 100 mg/kg dose with control swelling of 62.0%
Outline: (§2)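 Male Wistar rats weighing about 150 g were dosed orally with compound suspended in 5% arabic gum. 1 h later, 1% zymosan in 0.1 mL saline was injected subplantarly into the hind paw. Paw volume was measured by plethysmograph before dosing and 4 h after zymosan, with edema as the volume difference. Inhibition % was derived from mean swelling versus the control group.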

Rattus norvegicus [4] = experiment: Compound was tested for the inhibition of rat reversed passive Arthus pleurisy after peroral administration of 100 mg/kg dose at 3.43+/-0.11*10e6 no of cells with 3.62*10e6 cells of control
Outline: (§3)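 Male Wistar rats (about 250 g) under ether received 0.2 mL rabbit anti-egg-albumin antiserum intrapleurally. Thirty min later they got 15 mg EA/100 g body weight in 0.1 mL saline iv. Compounds were given orally beforehand. Rats were killed 4.5 h after induction and the thoracic cavity rinsed with 5 mL saline. Exudate volume and infiltrated cell count were read as mean ± SE. % inhibition is versus control.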

Rattus norvegicus [5] = experiment: Antiinflammatory activity on Carrageenan rat's paw edema(CPE) after peroral administration of 100 mg/kg dose with control swelling of 68.1%
Rattus norvegicus [6] = experiment: Compound was tested for the inhibition of rat reversed passive Arthus pleurisy after peroral administration of 100 mg/kg dose at 0.62 mL of exudate volume with 0.54 mL of control (injected intrapleurally)
Outline: (§4)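 Male Wistar rats (about 250 g) were given compound orally before the antiserum. Under ether anesthesia, 0.2 mL rabbit anti-egg albumin antiserum was injected intrapleurally. After 30 min, egg albumin (15 mg/100 g body weight in 0.1 mL saline) was given iv. Rats were killed 4.5 h later and the thoracic cavity was rinsed with 5 mL saline. Exudate volume and infiltrated cell number were measured, with inhibition % versus controls as mean ± SEM.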

Rattus norvegicus [7] = experiment: Compound was tested for the inhibition of rat reversed passive Arthus pleurisy after peroral administration of 100 mg/kg dose at 3.74*10e6 no of cells with 7.4*10e6 cells of control; outline: as §3
Rattus norvegicus [8] = experiment: Compound was tested for the inhibition of rat reversed passive Arthus pleurisy after peroral administration of 100 mg/kg dose at 0.64 mL of exudate volume with 0.82 mL of control (injected intrapleurally); outline: as §4
Rattus norvegicus [9] = experiment: Antiinflammatory activity on Carrageenan rat's paw edema(CPE) after peroral administration of 100 mg/kg dose with control swelling of 64.2%
Rattus norvegicus [10] = experiment: Antiinflammatory activity on Zymosan-induced rat's paw edema(ZPE) after peroral administration of 100 mg/kg dose with control swelling of 71.7%; outline: as §2
Rattus norvegicus [11] = experiment: Compound was tested for the inhibition of rat reversed passive Arthus pleurisy after peroral administration of 100 mg/kg dose at 6.01*10e6 no of cells with 7.4*10e6 cells of control; outline: as §3
Rattus norvegicus [12] = experiment: Compound was tested for the inhibition of rat reversed passive Arthus pleurisy after peroral administration of 100 mg/kg dose at 0.65 mL of exudate volume with 0.82 mL of control (injected intrapleurally); outline: as §3
Rattus norvegicus [13] = experiment: Antiinflammatory activity on Zymosan-induced rat's paw edema(ZPE) after peroral administration of 100 mg/kg dose with control swelling of 85.5%; outline: as §2
Rattus norvegicus [14] = experiment: Compound was tested for the inhibition of rat reversed passive Arthus pleurisy after peroral administration of 100 mg/kg dose at 3.37*10e6 no of cells with 3.86*10e6 cells of control; outline: as §3
Rattus norvegicus [15] = experiment: Compound was tested for the inhibition of rat reversed passive Arthus pleurisy after peroral administration of 100 mg/kg dose at 0.73 mL of exudate volume with 0.86 mL of control (injected intrapleurally); outline: as §4
Rattus norvegicus [16] = experiment: Antiinflammatory activity on Carrageenan rat's paw edema(CPE) after peroral administration of 100 mg/kg dose with control swelling of 90.0%
Rattus norvegicus [17] = experiment: Compound was tested for the inhibition of rat reversed passive Arthus pleurisy after peroral administration of 100 mg/kg dose at 0.58 mL of exudate volume with 0.82 mL of control (injected intrapleurally); outline: as §4
Rattus norvegicus [18] = experiment: Compound was tested for the inhibition of rat reversed passive Arthus pleurisy after peroral administration of 100 mg/kg dose at 3.44*10e6 no of cells with 7.4*10e6 cells of control; outline: as §3
Rattus norvegicus [19] = experiment: Antiinflammatory activity on Carrageenan rat's paw edema(CPE) after peroral administration of 100 mg/kg dose with control swelling of 73.7%
Rattus norvegicus [20] = experiment: Antiinflammatory activity on Zymosan-induced rat's paw edema(ZPE) after peroral administration of 100 mg/kg dose with control swelling of 72.9%; outline: as §2

For `O=C(Nc1ccc(Cl)cc1)c1c(O)c2cccnc2n(-c2ccccc2)c1=O`, the inhibition in vivo at 100 mg/kg (Rattus norvegicus [1]) was 2.5%, the inhibition in vivo at 100 mg/kg (Rattus norvegicus [2]) was 11.6% and the Swelling (Rattus norvegicus [3]) was 54.8%. It also gave an inhibition in vivo at 100 mg/kg (Rattus norvegicus [4]) of 18.8%, a Swelling (Rattus norvegicus [5]) of 66.4% and an inhibition in vivo at 100 mg/kg (Rattus norvegicus [6]) of -16.3%.
With `O=C(NCc1ccncc1)c1c(O)c2cccnc2n(-c2ccccc2)c1=O` the inhibition in vivo at 100 mg/kg (Rattus norvegicus [7]) was 49.5%, the inhibition in vivo at 100 mg/kg (Rattus norvegicus [1]) was 15.4% and the inhibition in vivo at 100 mg/kg (Rattus norvegicus [2]) was 10%. For the same compound, the inhibition in vivo at 100 mg/kg (Rattus norvegicus [8]) was 22%, the Swelling (Rattus norvegicus [9]) was 54.3% and the Swelling (Rattus norvegicus [10]) was 64.5%.
In the case of `O=C(Nc1ccc(Cl)nc1)c1c(O)c2cccnc2n(-c2ccccc2)c1=O`, the inhibition in vivo at 100 mg/kg (Rattus norvegicus [1]) was -4%, the inhibition in vivo at 100 mg/kg (Rattus norvegicus [11]) was 18.8% and the inhibition in vivo at 100 mg/kg (Rattus norvegicus [2]) was 9.2%. For the same compound, the Swelling (Rattus norvegicus [9]) was 66.8%, the inhibition in vivo at 100 mg/kg (Rattus norvegicus [12]) was 20.7% and the Swelling (Rattus norvegicus [10]) was 65.1%.
In the case of `Cc1ccccc1NC(=O)c1c(O)c2cccnc2n(-c2ccccc2)c1=O`, the inhibition in vivo at 100 mg/kg (Rattus norvegicus [1]) was 9.8%, the inhibition in vivo at 100 mg/kg (Rattus norvegicus [2]) was 11.7% and the Swelling (Rattus norvegicus [13]) was 75.5%. For the same compound, the inhibition in vivo at 100 mg/kg (Rattus norvegicus [14]) was 16.6%, the inhibition in vivo at 100 mg/kg (Rattus norvegicus [15]) was 16.9% and the Swelling (Rattus norvegicus [16]) was 81.2%.
`O=C(NCc1cccnc1)c1c(O)c2cccnc2n(-c2ccccc2)c1=O` showed an inhibition in vivo at 100 mg/kg (Rattus norvegicus [1]) of 14.7%, an inhibition in vivo at 100 mg/kg (Rattus norvegicus [17]) of 29.3% and an inhibition in vivo at 100 mg/kg (Rattus norvegicus [18]) of 53.5%. The inhibition in vivo at 100 mg/kg (Rattus norvegicus [2]) was 25.5%, the Swelling (Rattus norvegicus [19]) was 62.8% and the Swelling (Rattus norvegicus [20]) was 54.3%.
